Screening results (PubChem BioAssay)
Compounds with a hit are over-represented: about 3% of the library has one in this group of screens.
PfHsp90 set2: inhibits growth of yeast expressing Plasmodium falciparum Hsp90; S. cerevisiae expressing PfHsp90, BacTiter-Glo ATP, 48 h; yeast lacking PDR1 and PDR3 efflux regulators; inhibition, % at 9.4 µM; hit rate 0.32% among 310,000;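 active = every replicate shows inhibition above about 80%, whatever the replicate mean, limit read from the data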
HSF-1 act: increases HSF-1 driven luciferase reporter signal; NIH3T3-HGL HSF-1 luciferase reporter, MG132, 8 h; 100% = twice DMSO control signal; activation, % at 9 µM; hit rate 1.7% among 300,000; AID 504408;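 active = mean replicate activation of at least 50% with a set share of replicates each reaching 50%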
T cruzi inh: T. cruzi replication inhibition; AID 1885; T. cruzi beta-gal in NIH3T3, luminescence, 90 h; inhibition, % (test concentration not listed); hit rate 1.4% among 300,000;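 active = mean inhibition across valid replicates above about 55%, limit read from the data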;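 also: signal also drops with host cell toxicity which is not excluded here; higher percent means less beta-gal luminescence so fewer parasites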
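System: NIH/3T3 fibroblasts plus reporter T. cruzi. Medium: DMEM plus 2% FBS. Probe or stimulus: 5000 reporter trypomastigotes per well. Compound: single 50 nL compound addition per well in DMSO. Incubation: co-culture of at least 90 h after 3 h attachment. Detection: GalScreen β-gal luminescence, detergent lysis, 60 min. Evaluation: parasite load inhibition, %.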
CaV13 ICDI inh: Disruptors of the CACNA1D IQ motif to Ca2+-dependent inactivation inhibitor domain association, primary screening, Förster resonance energy transfer in intact living …. HEK cells, CFP/YFP FRET ICDI-IQ, plate reader, 10 min; percent FRET-ratio fall versus neutral wells. inhibition, % at 12.3 µM. hit rate 0.098% among 340,000. AID 743397;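 active = mean replicate inhibition of at least 30% and at least 1% of replicates passing that level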
PvdQ inh: P. aeruginosa PvdQ acylase inhibition. purified PvdQ acylase, fluorescence plate reader. inhibition, % at 10 µM. hit rate 0.063% among 340,000. AID 488965; in the data active = inhibition above about 30%, passing the limit was not always enough
N-glyco inh: N-linked glycosylation inhibition; reporter increase, % at 12.5 µM; hit rate 0.23% among 360,000; D54 ERlucT glycosylation luciferase reporter, 24 h; percent of 100 nM tunicamycin response; AID 588692;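 active = mean luciferase reporter signal, scaled so untreated is 0 and the glycosylation-blocking control 100, at or above a set limit in every replicate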;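 also: luciferase carries N-glycosylation sites so blocking glycosylation raises the light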
Of the large screens only hits and unclear results are named; the others gave an inactive call.

COc1ccc2nc(N3C(=O)C(O)=C(C(=O)c4ccco4)C3c3ccc(C)o3)sc2c1 (centres undefined)	none (no result: PfHsp90 set2, HSF-1 act, T cruzi inh)
O=C(NCCc1nc2ccccc2[nH]1)/C(=C/c1ccc(F)cc1)NC(=O)c1ccco1	HSF-1 act 64
COc1cc(C(c2c(C(=O)O)[nH]c3ccccc23)c2c(C(=O)O)[nH]c3ccccc23)ccc1OCc1ccccc1	CaV13 ICDI inh 103.3
COc1ccc(CC(=O)NCC2CCCN(Cc3cc(OC)cc(OC)c3)C2)cc1 (centres undefined)	T cruzi inh 58
COc1ccc(Nc2cc(C)c3c(O)cccc3n2)cc1	T cruzi inh 60
CCOc1ccc(N(CC(=O)N2CCc3ccccc32)S(=O)(=O)c2c(C)noc2C)cc1	none
CCOc1ccc2nc(NCCNC(=O)Nc3cccc(C)c3)c(C#N)cc2c1	N-glyco inh 42 (no result: PfHsp90 set2)
Nc1[nH]c(C(=O)c2ccccc2)c(-c2cccc3ccccc23)c1C(=O)NCc1ccc(F)c(F)c1	none (no result: PfHsp90 set2, HSF-1 act, T cruzi inh, PvdQ inh, N-glyco inh)
Cc1ccc(Nc2cc(C)c3c(O)cccc3n2)cc1C	T cruzi inh 66
Cc1cccc(C)c1Cn1c(C)c(C(=O)NCc2ccc([N+](=O)[O-])cc2)sc1=O	none (no result: PfHsp90 set2, HSF-1 act, T cruzi inh, PvdQ inh)
COc1cccc(Oc2nnnn2-c2ccccc2)c1	none
Cc1nc2nc(-c3cccs3)[nH]c2cc1Br	HSF-1 act 63
Cc1ccc(SCC(=O)NCCc2ccccc2)cc1	none
Cn1cccc1C(=O)C(=O)Nc1ccc(F)c(F)c1	HSF-1 act 63
Cc1cccc(C)c1OCc1nnc(SCC(=O)O)n1-c1c(C)cccc1C	none (no result: PfHsp90 set2, HSF-1 act, T cruzi inh, PvdQ inh, N-glyco inh)
O=C(Oc1ccc2ccc(=O)oc2c1)c1ccco1	T cruzi inh 64
O=c1c2c([N+](=O)[O-])cc([N+](=O)[O-])cc2sn1Cc1ccccc1	T cruzi inh 57.0
CC(C)CC(/C(O)=C(\C#N)c1nc2ccccc2[nH]1)N1C(=O)c2ccccc2C1=O (centres undefined)	HSF-1 act 75
Cc1cc(N2CCN(C)CC2)nc2ccc(NC(=O)c3ccccc3F)cc12	T cruzi inh 65
COc1ccc(NC(=O)C(Cl)=C(Cl)Cl)cn1	none
O=[N+]([O-])c1ccc(CSc2ccc(S(=O)(=O)N3CCCCCC3)cn2)cc1	none (no result: PfHsp90 set2, HSF-1 act, T cruzi inh)
O=C(NC1CCCCC1)c1cnn2c(C(F)(F)F)cc(-c3ccco3)nc12	HSF-1 act 69.7 (no result: PfHsp90 set2)
COc1ccc(-c2coc3cc(OC)cc(O)c3c2=O)cc1	HSF-1 act 55.7 (no result: CaV13 ICDI inh)
Cc1cccc(C(C)(C)C)c1OCCn1ccnc1	none
O=[N+]([O-])c1ccc(S(=O)(=O)N2CCSC2c2ccco2)cc1 (centres undefined)	HSF-1 act 50.6
CN(C)c1ccc(C(=O)/C=C/c2ccco2)cc1	HSF-1 act 68
COc1ccccc1/C=C/C=N/n1c(-c2cc(C)[nH]n2)n[nH]c1=S	HSF-1 act inconclusive
CCCCCC(=O)NNC1CC(=O)N(c2ccccc2)C1=O (centres undefined)	none (no result: PfHsp90 set2, PvdQ inh)
CCCCCn1cc(CCC(=O)Nc2ccc(N(C)c3ccccn3)cc2)c2ccccc21	none (no result: PfHsp90 set2, HSF-1 act, T cruzi inh, PvdQ inh, N-glyco inh)
Cc1ccc(C(=O)N/N=c2\sc3ccccc3n2C)cc1	HSF-1 act inconclusive
CCNC(=S)N1CCN(c2ccc([N+](=O)[O-])cc2)CC1	none (no result: CaV13 ICDI inh)
Cc1nc2c3cc(F)ccc3n(CCN3CCCCC3)c2s1	N-glyco inh 31.9 (no result: PfHsp90 set2)
O=C(N[C@H](C(=O)N1CCC[C@H]1C(=O)NC1CCCC1)C1CCCCC1)C1CCCC1	none (no result: PfHsp90 set2, HSF-1 act, T cruzi inh, PvdQ inh, N-glyco inh)
COC1C=CC=C(C)C(=O)NC2=CC(=O)C(N)=C(CC(C)CC(OC)C(O)C(C)C=C(C)C1OC(N)=O)C2=O (centres undefined)	HSF-1 act 69.4 (no result: T cruzi inh)
CCCN(CCC)CCCNC(=S)Nc1ccc2nc(N3CCN(C)CC3)cc(C)c2c1	T cruzi inh 57
Cc1ccc(-c2cc(C(=O)Nc3cccnc3)c3ccccc3n2)o1	HSF-1 act 52
N#CCCN1CCC(N)=NC1=NC#N	none (no result: PfHsp90 set2, HSF-1 act, T cruzi inh, PvdQ inh, N-glyco inh)
CCOC(=O)c1c(-n2cnnn2)sc2c1CCCC2	none
CCOCCCN(C(=O)c1snc(C(N)=O)c1N)C(C(=O)NCCC(C)C)c1ccc(F)cc1 (centres undefined)	HSF-1 act 53
COC(=O)[C@H](Cc1ccccc1)N1C[C@@H](N2CCC[C@H]2C)CS1(=O)=O	none (no result: PfHsp90 set2, HSF-1 act, T cruzi inh, PvdQ inh, N-glyco inh)
CC1(C(=O)NCc2ccccc2)CN(S(C)(=O)=O)CC(=O)N1CCc1ccc(O)cc1 (centres undefined)	none (no result: PfHsp90 set2, HSF-1 act, T cruzi inh, PvdQ inh, N-glyco inh)
O=C(Cc1sc(Nc2ccccc2)nc1-c1ccccc1)NCc1ccccc1	HSF-1 act 60
Cc1c(C)n(Cc2ccccc2)c2ccc(C(=O)OCCCN(C)C)cc12	T cruzi inh 61
CCC(c1nnnn1CCc1ccccc1)N(Cc1ccco1)Cc1cc2cccc(C)c2[nH]c1=O (centres undefined)	HSF-1 act 89.9 (no result: CaV13 ICDI inh)
COc1cc2ccccc2cc1C(=O)Nc1ccc(C)cc1	none
COc1ccc(-c2cnnc(N/N=C/c3ccc(O)c(O)c3)n2)cc1	none
CCN1CCN(CC(O)COCCOc2ccc(Br)cc2)CC1 (centres undefined)	none
Cc1ccnc(N2CCCC(C(=O)Nc3ccc(C)c(C)c3)C2)n1 (centres undefined)	HSF-1 act 59.8
COC(=O)c1cc(=O)n(-c2ccccc2)c(=Nc2ccccc2)s1	none
N#CC1=C(N)Oc2n[nH]c(-c3ccc(F)cc3)c2C1c1ccncc1 (centres undefined)	HSF-1 act 67 (no result: CaV13 ICDI inh)
CCOC(=O)N1CCN(S(=O)(=O)c2ccc(F)c(C(=O)Nc3ccc(C(C)C)cc3)c2)CC1	HSF-1 act 69
CCOC(=O)CN1C(=O)[C@]2(OCCC=C[C@H]2C)c2c(Br)cccc21	none (no result: PfHsp90 set2, HSF-1 act, T cruzi inh, PvdQ inh, N-glyco inh)
O=C(NCCc1ccccc1)Nc1ccc2c(c1)OCO2	HSF-1 act 62
CC(C)(CNC(=O)Cc1ccc(NS(=O)(=O)c2cccc(C(F)(F)F)c2)cc1)N1CCOCC1	none (no result: PfHsp90 set2)
COc1cccc(NC(=O)c2cc3ccccc3o/c2=N\O)c1	HSF-1 act inconclusive
O=S1(=O)CCSC[C@@H](CNCc2ccco2)N1	none (no result: PfHsp90 set2, HSF-1 act, T cruzi inh, PvdQ inh, N-glyco inh)
Cc1cccc(Cc2cnc(N3C(=N)SC(C)C3=O)s2)c1 (centres undefined)	T cruzi inh 68
COc1ccc(NC(=O)OC[C@@H]2CSCCS(=O)(=O)N2)cc1	none (no result: PfHsp90 set2, HSF-1 act, T cruzi inh, PvdQ inh, N-glyco inh)
